The source made the active and inactive calls. The rule behind the calls is not given here.
Experiments:
[1] = biological target: T1, Transient receptor potential cation channel subfamily V member 6 (Homo sapiens) (UniProt Q9H1D0); test: Inhibition of human TRPV6 expressed in HEK293 cells assessed as reduction in cadmium induced cytotoxicity by measuring increase in cell survival at 10 uM incubated for 24 hrs by XTT assay; assay type: cell-based
T1 sequence (whole entry): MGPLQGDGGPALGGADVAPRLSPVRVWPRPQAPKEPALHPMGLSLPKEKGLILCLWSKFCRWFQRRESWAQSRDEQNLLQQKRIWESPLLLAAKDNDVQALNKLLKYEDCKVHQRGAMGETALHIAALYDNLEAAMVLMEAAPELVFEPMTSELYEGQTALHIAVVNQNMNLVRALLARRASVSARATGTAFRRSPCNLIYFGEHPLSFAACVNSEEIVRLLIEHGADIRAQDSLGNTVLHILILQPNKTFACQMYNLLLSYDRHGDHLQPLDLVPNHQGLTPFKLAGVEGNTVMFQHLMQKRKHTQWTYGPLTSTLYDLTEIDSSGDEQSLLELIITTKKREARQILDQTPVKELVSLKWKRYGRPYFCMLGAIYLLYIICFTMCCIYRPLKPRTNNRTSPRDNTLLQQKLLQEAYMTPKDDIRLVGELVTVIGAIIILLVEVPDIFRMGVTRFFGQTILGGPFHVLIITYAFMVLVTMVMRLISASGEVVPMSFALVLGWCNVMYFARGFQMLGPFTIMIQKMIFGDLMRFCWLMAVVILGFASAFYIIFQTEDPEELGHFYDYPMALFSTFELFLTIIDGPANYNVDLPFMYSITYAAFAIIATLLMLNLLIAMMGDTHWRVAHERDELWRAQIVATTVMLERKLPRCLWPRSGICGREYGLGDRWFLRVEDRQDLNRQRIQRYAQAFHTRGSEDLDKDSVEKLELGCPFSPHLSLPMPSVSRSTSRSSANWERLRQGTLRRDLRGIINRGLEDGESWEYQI
In short: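 HEK293 wt or HEK-hTRPV6 cells in DMEM with 10% FBS, glutamine, penicillin/streptomycin and non-essential amino acids. Seeded at 1.5 x 10⁴ cells/well and left 24 h, then given CdCl2 at 50 to 0.05 µM with or without test compound at 1.0 or 10 µM; blank was 0.01% DMSO. Incubation 24 h at 37 °C. XTT/PMS read for 2 h at A450−A650, as % viable versus blank. n = 4/concentration, 2 independent experiments.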

[2] = biological target: T2, Alpha-1A adrenergic receptor (Homo sapiens, UniProt P35348); test: Inhibition of human alpha1A adrenergic receptor at 10 uM
T2 sequence (P35348 whole entry): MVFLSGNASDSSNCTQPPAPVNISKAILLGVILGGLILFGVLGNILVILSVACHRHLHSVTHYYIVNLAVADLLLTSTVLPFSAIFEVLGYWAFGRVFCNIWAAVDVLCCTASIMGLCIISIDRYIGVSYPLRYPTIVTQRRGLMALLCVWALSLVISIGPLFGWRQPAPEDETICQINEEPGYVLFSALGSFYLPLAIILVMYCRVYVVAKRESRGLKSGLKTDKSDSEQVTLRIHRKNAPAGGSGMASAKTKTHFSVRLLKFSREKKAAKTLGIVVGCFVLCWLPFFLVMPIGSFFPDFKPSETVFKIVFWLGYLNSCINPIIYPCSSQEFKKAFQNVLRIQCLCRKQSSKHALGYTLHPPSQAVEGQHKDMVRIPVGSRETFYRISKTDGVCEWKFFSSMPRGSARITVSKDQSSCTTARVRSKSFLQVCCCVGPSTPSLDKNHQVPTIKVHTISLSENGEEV

[3] = biological target: D(2) dopamine receptor (Homo sapiens, UniProt P14416); test: Inhibition of human dopamine D2S receptor at 10 uM
D(2) dopamine receptor, sequence (P14416 whole entry): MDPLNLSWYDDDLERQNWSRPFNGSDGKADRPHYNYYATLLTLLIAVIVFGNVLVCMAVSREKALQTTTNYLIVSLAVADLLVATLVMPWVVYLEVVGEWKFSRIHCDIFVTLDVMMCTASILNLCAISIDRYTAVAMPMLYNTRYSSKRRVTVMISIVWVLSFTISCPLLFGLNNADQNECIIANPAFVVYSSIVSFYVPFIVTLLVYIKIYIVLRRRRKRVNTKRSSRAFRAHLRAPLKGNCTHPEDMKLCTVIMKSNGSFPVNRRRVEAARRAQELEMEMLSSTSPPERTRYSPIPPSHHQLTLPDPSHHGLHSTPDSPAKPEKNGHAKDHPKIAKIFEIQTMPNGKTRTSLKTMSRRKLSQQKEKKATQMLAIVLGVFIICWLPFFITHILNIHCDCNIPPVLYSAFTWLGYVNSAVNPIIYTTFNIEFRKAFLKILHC

[4] = biological target: T3, Muscarinic acetylcholine receptor M2 (Homo sapiens, UniProt P08172); test: Inhibition of human muscarinic M2 receptor at 10 uM
T3 sequence (P08172 whole entry): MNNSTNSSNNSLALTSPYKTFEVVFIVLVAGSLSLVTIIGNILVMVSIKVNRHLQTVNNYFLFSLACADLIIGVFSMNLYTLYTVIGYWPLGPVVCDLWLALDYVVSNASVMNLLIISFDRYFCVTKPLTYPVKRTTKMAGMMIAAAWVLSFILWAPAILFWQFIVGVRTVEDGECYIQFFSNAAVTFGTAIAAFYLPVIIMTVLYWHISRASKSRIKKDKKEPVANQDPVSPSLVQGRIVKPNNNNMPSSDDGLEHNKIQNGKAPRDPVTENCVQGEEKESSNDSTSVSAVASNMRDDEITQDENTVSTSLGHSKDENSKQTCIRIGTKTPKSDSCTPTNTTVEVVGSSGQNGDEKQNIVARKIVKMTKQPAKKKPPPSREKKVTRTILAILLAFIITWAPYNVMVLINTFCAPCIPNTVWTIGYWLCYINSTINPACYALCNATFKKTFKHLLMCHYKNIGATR

[5] = biological target: D(1A) dopamine receptor (Homo sapiens, UniProt P21728); test: Inhibition of human dopamine D1 receptor at 10 uM
D(1A) dopamine receptor, sequence (P21728 whole entry): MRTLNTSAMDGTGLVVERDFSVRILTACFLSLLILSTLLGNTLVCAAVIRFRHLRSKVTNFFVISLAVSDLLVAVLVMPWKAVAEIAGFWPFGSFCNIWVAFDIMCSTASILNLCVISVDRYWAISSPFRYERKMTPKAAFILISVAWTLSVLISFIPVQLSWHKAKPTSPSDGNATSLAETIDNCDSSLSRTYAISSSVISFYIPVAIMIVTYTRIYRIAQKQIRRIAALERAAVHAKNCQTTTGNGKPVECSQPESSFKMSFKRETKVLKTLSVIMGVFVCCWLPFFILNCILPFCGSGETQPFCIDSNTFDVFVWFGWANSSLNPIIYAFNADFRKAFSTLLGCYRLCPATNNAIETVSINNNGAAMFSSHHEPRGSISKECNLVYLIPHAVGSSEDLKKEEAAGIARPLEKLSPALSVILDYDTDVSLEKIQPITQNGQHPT

[6] = tested on: T47D; test: Antiproliferative activity against human T47D cells assessed as cell growth inhibition at 0.4 to 100 uM after 6 days by XTT assay; assay type: cell-based; conditions: human, t47d, 144 h, 100 µM; dose 0.4-100 µM, time 6 day
In short: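 Cells grown in RPMI with 10% FBS, 2 mM L-glutamine, penicillin/streptomycin and 1% non-essential amino acids. Seeded at 5 x 10³ cells/well and left 24 h at 37 °C, then treated at 100 μM to 0.4 μM. Exposure 6 days at 37 °C with fresh treatment medium every 48 h. Doxorubicin 10 μM and DMSO 0.01% served as controls. XTT with 1.25% PMS for 2 h; absorbance at 450 minus 650 nm, as % viable versus DMSO. Curves fitted by four-parameter non-linear regression. Mean ± SEM, n = 3/concentration, ≥3 independent experiments.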

[7] = Inhibition of SOCE in human MDA-MB-231 cells at 5 uM pretreated for 20 mins followed by Tg addition for 10 mins followed by CaCl2 addition by FLIPR assay; assay type: cell-based; conditions: mda-mb-231, 0.5 h, time 30 min
In short: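 MDA-MB-231 cells at 6 x 10⁴ cells/well in phenol-red-free RPMI with 10% FBS, assayed 16 h later. Loaded in nominally Ca²⁺-free buffer with calcium-5 for 40 min at 37 °C. Compound, with GSK-7975A as reference, given for 20 min. After a 50 s baseline, thapsigargin was added and followed for 10 min, then CaCl2 was added. SOCE taken as AUC of the Ca²⁺ entry trace.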

[8] = Inhibition of rat L-type calcium channel (verapamil site) at 10 uM

inhibition (INH) [2]: Not Active | inhibition (INH) [3]: Not Active | inhibition (INH) [4]: Not Active | inhibition (INH) [5]: Not Active | inhibition (INH) [7]: Not Active | inhibition (INH) [8]: Not Active
SMILES: O=c1ccc(CN2CCN([C@H]3CC[C@@](O)(c4cccc(C(F)(F)F)c4)CC3)CC2)c[nH]1
inhibition [1]: Active | Activity [6]: Non-Toxic
